Results taken from article PMC7114315 (Antiviral Research, 2010).
Read-outs that look alike come from different tables or passages of the source.

Columns and labels:
[1] = Cell viability by MTT assay; format: cell-based, Felis catus; conditions: cat (Felis catus), fcwf-4 cells
How it was run: (§1)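 fcwf-4 cells grown in DMEM with 5% FBS, penicillin/streptomycin, 5% CO2, 37 °C; 20,000 cells/well seeded, 24 h at 37 °C to confluence. Test compounds (in DMSO or double distilled water), twofold serially diluted, applied 72 h. MTT ([…]) 4 h at 37 °C, lysis overnight at room temperature, absorbance 570/655 nm. Viability = treated/untreated OD × 100; CC50 = 50% viability reduction; triplicate.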

fcwf-4 cells = assay: Cell viability by MTT assay; format: cell-based, Felis catus; conditions: for Cytotoxic effect under the tested concentrations: three days of treatment, Fig. 1; for CC50: fcwf-4 cells, 72 h, MTT
How it was run: as §1

SARS-CoV = conditions: read-out: IC50 on SARS-CoV; cited from earlier work
[2] = system: FCoV (NTU156) in fcwf-4 cells; format: cell-based, feline coronavirus
[3] = 9 clinical healthy FCoV-shedding cats, 6.25 mg to 50 mg/kg/day per os, preliminary
[4] = system: FCoV (NTU156) in fcwf-4 cells; assay: microbe, parasite or virus in culture; format: cell-based, feline coronavirus

Row | Molecule | CC50 at 72 h [1] | Cytotoxic effect under the tested concentrations (fcwf-4 cells) | also measured
1 | Nc1nc2c(ncn2COCCO)c(=O)[nH]1 [Acyclovir, acyclovir] | ≥ 888 µM | – | –
2 | COC(=O)N[C@H](C(=O)N[C@@H](Cc1ccccc1)[C@@H](O)CN(Cc1ccc(-c2ccccn2)cc1)NC(=O)[C@@H](NC(=O)OC)C(C)(C)C)C(C)(C)C [Atazanavir, atazanavir] | 48.6 µM | dramatic cytotoxic effect | –
3 | O=C1Nc2ccc(Cl)cc2[C@@](C#CC2CC2)(C(F)(F)F)O1 [Efavirenz, efavirenz] | 52.1 µM | dramatic cytotoxic effect | –
4 | Cc1cc(O)c2c(c1)C(=O)c1cc(O)cc(O)c1C2=O [Emodin, emodin] | 67.4 µM | dramatic cytotoxic effect | –
5 | O=c1[nH]c(=O)n([C@H]2C[C@H](O)[C@@H](CO)O2)cc1I [Idoxuridine, idoxuridine] | ≥ 141 µM | – | –
6 | CC(C)(C)NC(=O)[C@@H]1CN(Cc2cccnc2)CCN1C[C@@H](O)C[C@@H](Cc1ccccc1)C(=O)N[C@H]1c2ccccc2C[C@H]1O [Indinavir, indinavir] | ≥ 70.2 µM | – | –
7 | Nc1ccn([C@@H]2CS[C@H](CO)O2)c(=O)n1 [Lamivudine, lamivudine] | ≥ 27.3 µM | – | –
8 | Cc1c(O)cccc1C(=O)N[C@@H](CSc1ccccc1)[C@H](O)CN1C[C@H]2CCCC[C@H]2C[C@H]1C(=O)NC(C)(C)C [Nelfinavir, nelfinavir] | 11.5 µM | dramatic cytotoxic effect | IC50 (SARS-CoV): 0.048 µM; Number of CPE foci compared with untreated groups [2]: significantly inhibited the number of CPE foci; Induction of CPE foci ([2]; only the highest concentration, 9.41 μM, P < 0.001, […]): significantly blocked the induction of CPE foci; Side effects (e.g., diarrhea or nausea) [3]: no obviously side effects; IC50 ([4]; Alphacoronavirus 1, 72 h): 8.19 µM
9 | Cc1ccnc2c1NC(=O)c1cccnc1N2C1CC1 [Nelvirapine, nelvirapine] | – | – | CC50 (fcwf-4 cells): ≥ 46.9 µM
10 | CN(C)CCCN1c2ccccc2Sc2ccccc21 [Promazine, promazine] | ≥ 0.1 µM | – | –
11 | NC(=O)c1ncn([C@@H]2O[C@H](CO)[C@@H](O)[C@H]2O)n1 [Ribavirin, ribavirin] | ≥ 409 µM | – | –
12 | CC(C)(C)NC(=O)[C@@H]1C[C@@H]2CCCC[C@@H]2CN1C[C@@H](O)[C@H](Cc1ccccc1)NC(=O)[C@H](CC(N)=O)NC(=O)c1ccc2ccccc2n1 [Saquinavir, saquinavir] | 95.8 µM | dramatic cytotoxic effect | –
13 | Cc1cn([C@H]2C=C[C@@H](CO)O2)c(=O)[nH]c1=O [Stavudine, stavudine] | ≥ 55.8 µM | – | –
14 | Galanthus nivalis agglutinin | – | – | CC50 (fcwf-4 cells): ≥ 0.00192 µM; Inhibition of CPE foci, concentration-dependence ([2]; all four concentrations, […]): strong inhibitory activities at all four concentrations; IC50 [4]: 8.8e-06 µM
